One block for each molecule: values may come before it.
What was measured:
HeLa = assay: Cytotoxicity against human HeLa cells assessed as inhibition of colony formation after 5 to 8 days by colony assay; assay type: functional, cell-based
Summary of the method: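 HeLa cells were seeded at 100-150 cells per well and grown with a range of compound concentrations in MEM with 10% fetal calf serum for 5-8 days at 37 °C under 5% CO2/95% air. Colonies were stained with 1% methylene blue in 50% methanol and counted; a cluster of 40 or more cells counted as one colony.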

[1] = test system: Human immunodeficiency virus 1; assay: Antiviral activity against HIV1 in cell cultures assessed as inhibition of viral replication; assay type: functional, organism-based
MDCK [2] = assay: Cytotoxicity against MDCK cells assessed as inhibition of colony formation after 5 to 8 days by colony assay; assay type: cell-based; conditions: Canis lupus familiaris
Summary of the method: (§1)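 Colony-formation assay: 100-150 cells per well grown with varying concentrations of compound for 5-8 days at 37 °C under 5% CO₂/95% air. Colonies were stained with 1% methylene blue in 50% methanol and counted, with clusters of 40 or more cells scored as colonies. IC50 was estimated from dose-response curves.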

Vero = assay: Cytotoxicity against african green monkey Vero cells assessed as inhibition of colony formation after 5 to 8 days by colony assay; assay type: cell-based; conditions: Chlorocebus sabaeus; summary of the method: as §1
XC = assay: Cytotoxicity against rat XC cells assessed as inhibition of colony formation after 5 to 8 days by colony assay; assay type: functional, cell-based; summary of the method: as §1
MDCK [3] = assay: Cytotoxicity against MDCK cells at 1 mM by MTT assay; assay type: cell-based, Canis lupus familiaris; conditions: dog, 1000 µM

SMILES: COc1cc(-c2c3c4ccccc4oc(=O)c3n3ccc4cc(O)c(OC)cc4c23)ccc1O
IC50 (HeLa): 4 µM

SMILES: COc1ccc2oc(=O)c3c(c(-c4ccc(O)c(OC)c4)c4c5cc(OC)c(O)cc5ccn43)c2c1
IC50 (HeLa): 0.85 µM

SMILES: COc1ccc(-c2c3c4cc5c(cc4oc(=O)c3n3ccc4cc(OC)c(OC)cc4c23)OCO5)cc1OC
IC50 (HeLa): > 100 µM

SMILES: COc1cc2c(cc1O)oc(=O)c1c2c(-c2ccc(OC)c(OC)c2)c2c3cc(OC)c(OC)cc3ccn21
IC50 (HeLa): 2.5 µM

SMILES: O=c1oc2ccccc2c2c(-c3ccc(O)c(O)c3)c3c4cc(O)c(O)cc4ccn3c12
IC50 (HeLa): 1.1 µM

SMILES: CC(=O)Oc1ccc(-c2c3c4cc(OC(C)=O)c(OC(C)=O)cc4oc(=O)c3n3ccc4cc(OC(C)=O)c(OC(C)=O)cc4c23)cc1OC(C)=O
IC50 (HeLa): 11 µM

SMILES: COc1cc(-c2c3c4ccc(O)cc4oc(=O)c3n3ccc4cc(O)c(OC)cc4c23)ccc1O
IC50 (HeLa): 0.0395 µM

SMILES: COc1cccc(-c2c3c4cc(OC)c(O)cc4oc(=O)c3n3ccc4cc(O)c(OC)cc4c23)c1
IC50 (HeLa): 0.07 µM

IC50 [1]: 8 µM
SMILES: COc1ccc(-c2c3c4cc(OC)c(OS(=O)(=O)O)cc4oc(=O)c3n3ccc4cc(OC)c(OC)cc4c23)cc1O

SMILES: COc1cc2c(cc1O)oc(=O)c1c2c(-c2ccc(O)cc2)c2c3cc(OC)c(O)cc3ccn21
IC50 (HeLa): 0.038 µM

SMILES: COc1ccc(-c2c3c4ccccc4oc(=O)c3n3ccc4cc(OC)c(OC)cc4c23)cc1OC
IC50 (HeLa): 5.7 µM | IC50 (MDCK [2]): 5.6 µM | IC50 (Vero): 4.7 µM | IC50 (XC): 5.6 µM

SMILES: COc1cc(-c2c3c4cc(OC)c(O)cc4oc(=O)c3n3ccc4cc(O)c(OC)cc4c23)ccc1O [LAMELLARIN D]
IC50 (HeLa): 0.0105 µM | Activity (MDCK [3]): Non-toxic | IC50 (MDCK [2]): 0.0225 µM | IC50 (Vero): 0.0105 µM | IC50 (XC): 0.0124 µM

SMILES: O=c1oc2cc(O)c(O)cc2c2c(-c3ccc(O)c(O)c3)c3c4cc(O)c(O)cc4ccn3c12 [LAMELLARIN H]
IC50 (HeLa): > 100 µM

SMILES: CO[C@@]12[C@H](COC(N)=O)C3=C(C(=O)C(C)=C(N)C3=O)N1C[C@@H]1N[C@@H]12 [MITOMYCIN]
IC50 (HeLa): 0.068 µM

— ChEMBL document CHEMBL1148117, “Synthesis and structure-activity relationship study of lamellarin derivatives” (J Nat Prod, 2002)
